Data taken from ChEMBL document CHEMBL1146506, “Sesquiterpene coumarins from Ferula fukanensis and nitric oxide production inhibitory effects” (J Nat Prod, 2004).
Calls of active or inactive are those of the source. The calls are words filed in the database; no cut-off is given here.

How the values were obtained:
RAW264.7 [1] = experiment: Inhibition of LPS and INF-gamma-induced NO production in mouse RAW264.7 cells; type: functional, cell-based
In short: (§1)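 Cells seeded at 1.2 × 10^6 cells/mL, preincubated 2 h at 37 °C. Test compound added together with E. coli LPS (100 ng/mL) and recombinant mouse IFN-γ (0.33 ng/mL), then incubated at 37 °C, usually 16 h. Nitrite in chilled culture supernatant measured with Griess reagent (1% sulfanilamide in 5% H3PO4, 0.1% naphthylethylenediamine) against NaNO2 standards, read at 550 nm minus 630 nm background.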

RAW264.7 [2] = experiment: Inhibition of LPS and INF-gamma-induced iNOS mRNA expression in mouse RAW264.7 cells by RT-PCR analysis; type: functional, cell-based
In short: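 Cells at 1.2 × 10^6 cells/mL, preincubated 2 h at 37 °C, then test compound added with LPS (100 ng/mL) and IFN-γ (0.33 ng/mL) for about 8 h. Total RNA (250 ng) reverse-transcribed with oligo(dT) primer. iNOS and GAPDH amplified with specific primers for 25 cycles (94 °C 1 min, 60 °C 1 min, 72 °C 1.5 min).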

RAW264.7 [3] = experiment: Inhibition of LPS and INF-gamma-induced NO production in mouse RAW264.7 cells at 10 ug/mL; type: functional, cell-based; in short: as §1
RAW264.7 [4] = experiment: Cytotoxicity against mouse RAW264.7 cells at 10 ug/mL; type: cell-based
In short: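 MTT assay. Compound given at 0.3–10 µg/mL during LPS/IFN-γ treatment for 24 h.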

Row | SMILES | IC50 (RAW264.7 [1]) [µM] | Activity (RAW264.7 [2]) | Activity (RAW264.7 [3]) | Activity (RAW264.7 [4])
1 | CC(C)=CC(=O)/C=C(\C)CCC[C@@]1(C)Oc2c(c(=O)oc3cc(O)ccc23)[C@H]1C (relative stereo) [FUKANEFUROMARIN B] | 16.2 |  |  | 
2 | CC(C)=CC(=O)C/C(C)=C/CC[C@@]1(C)Oc2c(c(=O)oc3cc(O)ccc23)[C@@H]1C | 24.6 |  |  | 
3 | CC(C)=CC(=O)/C=C(/C)CCC[C@@]1(C)Oc2c(c(=O)oc3cc(O)ccc23)[C@@H]1C (relative stereo) [FUKANEFUROMARIN C] | 11.1 | Dose-dependent effect |  | 
4 | CC(C)=CCC/C(C)=C/CC[C@@]1(C)Oc2c(c(=O)oc3cc(O)ccc23)[C@H]1C |  |  | inactive | Non-toxic
5 | CC(C)=CCC/C(C)=C/CC[C@@]1(C)Oc2c(c(=O)oc3cc(O)ccc23)[C@@H]1C |  |  | inactive | Non-toxic
6 | CC(C)=CC(=O)/C=C(\C)CCC[C@@]1(C)Oc2c(c(=O)oc3cc(O)ccc23)[C@@H]1C (relative stereo) [FUKANEFUROMARIN A] | 13 |  |  | 
7 | CC(C)=CC(=O)C/C(C)=C/CC[C@@]1(C)Oc2c(c(=O)oc3cc(O)ccc23)[C@H]1C (relative stereo) | 31.2 |  |  | 
8 | CC(C)=CC(=O)/C=C(/C)CCC[C@@]1(C)Oc2c(c(=O)oc3cc(O)ccc23)[C@H]1C (relative stereo) [FUKANEFUROMARIN D] | 8.9 | Dose-dependent effect |  | 
